Experimental data reported in ChEMBL document CHEMBL1138415, “Analogues of the dopamine D2 receptor antagonist L741,626: Binding, function, and SAR” (Bioorg Med Chem Lett, 2007).

Assays:
D(3) dopamine receptor [1] = target: T1, D(3) dopamine receptor (Homo sapiens, UniProt P35462); experiment: Displacement of [125I]IABN from human dopamine D3 receptor expressed in HEK293 cells; format: cell-based
Homo sapiens [2] = species: Homo sapiens; experiment: Selectivity for human dopamine D2L receptor over human dopamine D4 receptor
D(4) dopamine receptor = target: T2, D(4) dopamine receptor (Homo sapiens, UniProt P21917); experiment: Displacement of [125I]IABN from human dopamine D4 receptor expressed in HEK293 cells; format: cell-based
T2 sequence (P21917 whole entry): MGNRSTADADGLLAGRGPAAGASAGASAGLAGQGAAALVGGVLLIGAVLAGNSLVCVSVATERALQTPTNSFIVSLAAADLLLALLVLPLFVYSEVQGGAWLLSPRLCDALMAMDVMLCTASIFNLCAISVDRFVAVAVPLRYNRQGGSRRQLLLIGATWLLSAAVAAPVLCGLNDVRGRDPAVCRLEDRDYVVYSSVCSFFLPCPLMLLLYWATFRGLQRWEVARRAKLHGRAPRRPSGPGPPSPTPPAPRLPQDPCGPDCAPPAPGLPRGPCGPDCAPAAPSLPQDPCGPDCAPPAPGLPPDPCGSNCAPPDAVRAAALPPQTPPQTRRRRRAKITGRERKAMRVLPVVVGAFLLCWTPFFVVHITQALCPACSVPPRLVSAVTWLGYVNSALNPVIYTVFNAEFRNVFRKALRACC
How it was run: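 Competition binding on HEK 293 cells transfected with human D2L or D4 dopamine receptors; radioligand [125I]IABN displaced by test ligand; Ki values derived.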

D(3) dopamine receptor [3] = target: T1, D(3) dopamine receptor; experiment: Antagonist activity at human dopamine D3 receptor expressed in CHO cells assessed as inhibition of quinpirole stimulated mitogenesis; format: functional, cell-based
Homo sapiens [4] = species: Homo sapiens; experiment: Selectivity for human dopamine D2L receptor over human dopamine D3 receptor
D(2) dopamine receptor [5] = target: T3, D(2) dopamine receptor (Homo sapiens, UniProt P14416); experiment: Displacement of [125I]IABN from human dopamine D2L receptor expressed in HEK293 cells; format: cell-based
D(2) dopamine receptor [6] = target: T3, D(2) dopamine receptor; experiment: Antagonist activity at human dopamine D2 receptor expressed in CHO cells assessed as inhibition of quinpirole stimulated mitogenesis; format: functional, cell-based
How it was run: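 Functional mitogenesis assay in CHO cells transfected with human D2 receptor; antagonism measured as inhibition of quinpirole-stimulated mitogenesis (agonism tested as stimulation); EC50 reported; run via NIDA CTDP contract protocol.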

T1 sequence (P35462 whole entry): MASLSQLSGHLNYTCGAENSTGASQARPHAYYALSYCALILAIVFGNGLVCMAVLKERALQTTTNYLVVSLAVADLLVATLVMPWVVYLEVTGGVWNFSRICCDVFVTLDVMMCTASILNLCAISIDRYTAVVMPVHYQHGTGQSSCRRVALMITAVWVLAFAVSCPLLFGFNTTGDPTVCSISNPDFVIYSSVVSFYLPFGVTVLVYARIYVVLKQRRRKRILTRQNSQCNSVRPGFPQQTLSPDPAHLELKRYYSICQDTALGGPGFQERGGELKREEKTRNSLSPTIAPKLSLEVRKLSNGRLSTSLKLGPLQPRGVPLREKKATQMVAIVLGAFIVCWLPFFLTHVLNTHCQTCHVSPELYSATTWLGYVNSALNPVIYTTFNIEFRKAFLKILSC
T3 sequence (P14416 whole entry): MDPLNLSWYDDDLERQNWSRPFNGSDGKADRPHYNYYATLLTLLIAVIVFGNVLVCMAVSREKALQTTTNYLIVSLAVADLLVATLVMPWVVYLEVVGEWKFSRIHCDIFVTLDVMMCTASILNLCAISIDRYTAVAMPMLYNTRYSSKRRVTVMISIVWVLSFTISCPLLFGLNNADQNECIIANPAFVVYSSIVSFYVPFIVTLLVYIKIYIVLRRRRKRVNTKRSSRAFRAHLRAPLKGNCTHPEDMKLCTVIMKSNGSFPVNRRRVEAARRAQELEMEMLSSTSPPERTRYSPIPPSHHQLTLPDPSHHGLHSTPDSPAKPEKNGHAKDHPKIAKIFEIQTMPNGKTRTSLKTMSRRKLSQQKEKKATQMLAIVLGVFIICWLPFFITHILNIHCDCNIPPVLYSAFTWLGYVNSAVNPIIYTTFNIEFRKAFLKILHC

SMILES	Ki (D(3) dopamine receptor [1])	Ratio Ki (Homo sapiens [2])	Ki (D(4) dopamine receptor)	EC50 (D(3) dopamine receptor [3])	Ratio Ki (Homo sapiens [4])	Ki (D(2) dopamine receptor [5])	EC50 (D(2) dopamine receptor [6])
CC1(c2ccc(Cl)cc2)CCN(Cc2c[nH]c3ccccc23)CC1	2100 nM	3	2750 nM	347 nM	2	992 nM	314 nM
C=CCOC1(c2ccc(Cl)cc2)CCN(Cc2c[nH]c3ccccc23)CC1	718 nM	7	1190 nM		4	165 nM	
OC1(c2cccc(C(F)(F)F)c2)CCN(Cc2c[nH]c3ccccc23)CC1	570 nM	35	3750 nM		5	106 nM	69.1 nM
NC1(c2ccc(Cl)cc2)CCN(Cc2c[nH]c3ccccc23)CC1	382 nM	12	2290 nM		2	184 nM	
COc1ccc(C2(O)CCN(Cc3c[nH]c4ccccc34)CC2)cc1	2130 nM	4	679 nM		12	177 nM	
CSc1ccc(C2(O)CCN(Cc3c[nH]c4ccccc34)CC2)cc1	638 nM	13	319 nM		27	23.9 nM	
Oc1ccc(C2(O)CCN(Cc3c[nH]c4ccccc34)CC2)cc1	16800 nM	0.3	1360 nM		3	5360 nM	
NCC1(c2ccc(Cl)cc2)CCN(Cc2c[nH]c3ccccc23)CC1	> 5000 nM		> 20000 nM			> 10000 nM	
COC1(c2ccc(Cl)cc2)CCN(Cc2c[nH]c3ccccc23)CC1	262 nM		34.1 nM	248 nM	4	68.1 nM	34.7 nM
OC1(c2ccc(Cl)c(Cl)c2)CCN(Cc2coc3ccccc23)CC1	28 nM	8	167 nM		1	21 nM	
CCCCCCn1cc(CN2CCC(O)(c3ccc(Cl)cc3)CC2)c2ccccc21	488 nM	47	8890 nM	661 nM	3	188 nM	166 nM
OC1(c2ccc(Cl)cc2)CCCN(Cc2c[nH]c3ccccc23)C1 (centres undefined)	4270 nM	1	2440 nM		1	4270 nM	
OC1(c2ccc(Cl)c(Cl)c2)CCN(Cc2n[nH]c3ccccc23)CC1	156 nM	2	677 nM		0.4	438 nM	
OC1(c2ccc(Cl)cc2)CCN(Cc2cc3ccccc3[nH]2)CC1			> 20000 nM			> 10000 nM	
OC1(c2ccc(Cl)cc2)CCCN(Cc2c[nH]c3ccccc23)CC1 (centres undefined)	2100 nM	19	3870 nM		10	201 nM	260 nM
CC(=O)NC1(c2ccc(Cl)cc2)CCN(Cc2c[nH]c3ccccc23)CC1	193 nM	4	348 nM		2	83.1 nM	24.8 nM
OC1(c2ccc(Cl)c(Cl)c2)CCN(Cc2c[nH]c3ccccc23)CC1	111 nM	159	1100 nM	41.5 nM	16	6.9 nM	15.3 nM
OC1(c2ccccc2Cl)CCN(Cc2c[nH]c3ccccc23)CC1	1860 nM	7	2820 nM		5	382 nM	586 nM
OC1(Cc2ccc(Cl)cc2)CCN(Cc2c[nH]c3ccccc23)CC1	5480 nM	1	3930 nM		2	2890 nM	

SMILES	Ki (D(3) dopamine receptor [1])	Ratio Ki (Homo sapiens [2])	Ki (D(4) dopamine receptor)	EC50 (D(3) dopamine receptor [3])	Ratio Ki (Homo sapiens [4])	Ki (D(2) dopamine receptor [5])	EC50 (D(2) dopamine receptor [6])
Cn1cc(CN2CCC(O)(c3ccc(Cl)cc3)CC2)c2ccccc21	238 nM	174	5140 nM	98.6 nM	8	29.6 nM	20 nM
OC1(c2ccc(-c3ccccc3)cc2)CCN(Cc2c[nH]c3ccccc23)CC1	467 nM	1	129 nM		5	98.4 nM	
Cc1[nH]c2ccccc2c1CN1CCC(O)(c2ccc(Cl)cc2)CC1	44.1 nM	194	2990 nM	20.2 nM	3	15.4 nM	2.13 nM
CSc1ccc(C2(O)CCN(Cc3coc4ccccc34)CC2)cc1	139 nM	3	153 nM		3	54 nM	
FC1(c2ccc(Cl)cc2)CCN(Cc2c[nH]c3ccccc23)CC1	211 nM	3	365 nM		2	120 nM	
COc1ccc2[nH]cc(CN3CCC(O)(c4ccc(SC)cc4)CC3)c2c1	580 nM	103	567 nM		105	5.5 nM	
OC1(c2cccc(Cl)c2Cl)CCN(Cc2c[nH]c3ccccc23)CC1	273 nM	59	1550 nM	232 nM	10	26.1 nM	34.3 nM
OC1(c2ccc(Cl)cc2)CCN(Cc2c[nH]c3ccccc23)CC1	163 nM		1520 nM	90.4 nM			
OC1(c2cccc(Cl)c2)CCN(Cc2c[nH]c3ccccc23)CC1	450 nM	27	3540 nM		3	129 nM	83.4 nM
OCC1(c2ccc(Cl)cc2)CCN(Cc2c[nH]c3ccccc23)CC1	106 nM	1	1940 nM		0.04	2370 nM	
CCOC(=O)C1(c2ccc(Cl)cc2)CCN(Cc2c[nH]c3ccccc23)CC1	724 nM	60	3520 nM		12	58.8 nM	
CC(=O)NCC1(c2ccc(Cl)cc2)CCN(Cc2c[nH]c3ccccc23)CC1	12500 nM	2	4450 nM		6	2000 nM	
OC1(c2ccc(F)cc2)CCN(Cc2c[nH]c3ccccc23)CC1	490 nM	48	6090 nM		4	127 nM	
OC1(c2ccc(Cl)cc2)CCN(Cc2coc3ccccc23)CC1	53 nM	19	404 nM		3	21 nM	
N#CC1(c2ccc(Cl)cc2)CCN(Cc2c[nH]c3ccccc23)CC1	684 nM	11	2270 nM		3	199 nM	225 nM
OC1(c2ccc(Cl)cc2)CCN(Cc2n[nH]c3ccccc23)CC1	440 nM	4	2150 nM		1	548 nM	
COC(=O)C1(c2ccc(Cl)cc2)CCN(Cc2c[nH]c3ccccc23)CC1	544 nM	66	3930 nM		9	60 nM	76.7 nM
CCCCCCOc1ccc(C2(O)CCN(Cc3c[nH]c4ccccc34)CC2)cc1	1950 nM	9	1490 nM		12	159 nM	216 nM
